≈ marks a conversion by molar mass, not a printed value. Calls of active or inactive are those of the source. The calls are words filed in the database; no cut-off is given here.
Tests used:
[1] = Cytotoxicity against MDCK cells after 48 hrs by MTT assay; type: cell-based, Canis lupus familiaris; conditions: dog
Method in brief: (§1)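 MTT assay. HEK 293T or MDCK cells (2×10^4 per well) were cultured at 37 °C in DMEM with serially diluted compounds (250 to 1.9 μM), for 24 h (293T) or 48 h (MDCK). MTT (5 mg/ml stock) was then added for 4 h, cells were lysed and incubated 3 h more, and absorbance was read at 620 nm. CC50 is the concentration cutting viability 50%, mean ± SD of ≥3 independent experiments in duplicate.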

Influenza A virus [2] = assay: Inhibition of Influenza A virus A/PR/8/34 infected in MDCK cells after 48 hrs by plaque reduction assay; type: functional, organism-based; conditions: A/PR/8/34, MDCK
Method in brief: (§2)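 Confluent MDCK monolayers in 12-well plates were infected with about 40 PFU/well in DMEM with 1 µg/ml TPCK-trypsin and 0.14% BSA, with compound or DMSO, for 1 h at 37 °C. Overlay was serum-free medium with trypsin, BSA, 1.2% Avicel and compound. After 48 h, cells were fixed with 4% formaldehyde, stained with 0.1% toluidine blue and plaques counted, with DMSO set as 100%. EC50 is mean ± SD, ≥3 experiments in duplicate.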

[3] = Inhibition of Influenza A virus GST-tagged PB1 (1 to 25) expressed in Escherichia coli binding to Influenza A virus 6His-tagged PA (239 to 716) expressed in Escherichia coli BL21(DE3) by ELISA
Method in brief: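 Plates coated with 400 ng purified E. coli-expressed 6His-PA(239-716) for 3 h at 37 °C, then blocked with 2% BSA/PBS for 1 h at 37 °C. GST-PB1(1-25) (200 ng; GST alone as control) was added with compound at 10, 50, 100 or 200 μM and incubated overnight at room temperature. Detection used HRP anti-GST mAb (1:3000) and TMB at 450 nm, with DMSO set as 100%. IC50 is mean ± SD, ≥3 experiments in duplicate.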

[4] = Inhibition of Influenza A virus RdRP infected in human HEK293T cells after 24 hrs by dual luciferase reporter gene assay; type: cell-based; conditions: HEK-293T
Method in brief: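 HEK 293T cells (10^5 per well) were transfected 24 h after seeding with PB1, PB2, PA and NP plasmids (100 ng each), a pol I firefly luciferase reporter (50 ng) and pRL-SV40 Renilla (50 ng), with compound or DMSO. Medium was replaced with compound-containing DMEM at 4 h. Dual luciferase was read at 24 h post-transfection, with DMSO set as 100%. EC50 is mean ± SD, ≥3 experiments in duplicate.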

[5] = Cytotoxicity against human HEK293T cells after 24 hrs by MTT assay; type: cell-based, HEK-293T; method in brief: as §1
Influenza A virus [6] = assay: Inhibition of Influenza A virus A/[…]/67/05(H3N2) infected in MDCK cells after 48 hrs by plaque reduction assay; type: functional, organism-based; method in brief: as §2
Human betaherpesvirus 5 = assay: Inhibition of HCMV UL54 expressed in baculovirus interaction with UL44 expressed in baculovirus after 1 hr by ELISA
Method in brief: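 Plates coated with […] purified baculovirus-expressed HCMV UL54, then blocked with 2% BSA/PBS for 1 h. Purified UL44 ([…]) carrying a C-terminal EEF tag was added with compound or DMSO (1% final) for 1 h at 37 °C. Detection used MAb YL1/2 (1 h, 37 °C), then HRP anti-rat antibody and TMB, read at 450 nm. Compounds were tested up to 200 μM.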

[7] = Inhibition of Influenza A virus (A/Solomon Islands/3/2006(H1N1)) infected in MDCK cells after 48 hrs by plaque reduction assay; type: functional, cell-based; method in brief: as §2
Influenza A virus [8] = assay: Inhibition of Influenza A virus A/Padova/30/11(H1N1) infected in MDCK cells after 48 hrs by plaque reduction assay; type: functional, organism-based; method in brief: as §2
Influenza B virus [9] = assay: Inhibition of Influenza B virus (B/Malaysia/2506/2004) infected in MDCK cells after 48 hrs by plaque reduction assay; type: functional, cell-based; conditions: B/Malaysia/2506/2004, MDCK; method in brief: as §2
Influenza B virus [10] = assay: Inhibition of Influenza B virus (B/Lee/40) infected in MDCK cells after 48 hrs by plaque reduction assay; type: functional, organism-based; conditions: B/Lee/1940, MDCK; method in brief: as §2
[11] = Inhibition of Influenza A virus (A/Parma/24/2009(H1N1)) infected in MDCK cells after 48 hrs by plaque reduction assay; type: functional, cell-based; method in brief: as §2
Liver microsome = assay: Metabolic stability in human liver microsomes after 30 mins by HPLC-MS/MS analysis; type: ADME; conditions: 0.5 h
[12] = Solubility of the compound in D2O at 25 degC after 24 hrs by NMR analysis; type: physicochemical
[13] = Permeability of the compound by PAMPA; type: physicochemical
[14] = Metabolic stability in human liver microsomes assessed as compound remaining after 30 mins by HPLC-MS/MS analysis; type: ADME; conditions: read-out: Stability

Cc1ccc(C)c(NS(=O)(=O)c2cc(C(=O)Nc3ccccc3C(=O)Nc3ccccc3)ccc2C)c1
CC50 at 48 h [1]: 70.3 µM | EC50 (Influenza A virus [2]): 24.7 µM | IC50 [3]: 91.9 µM | EC50 [4]: > 100 µM | CC50 at 24 h [5]: > 250 µM

NC(=O)c1c(NC(=O)c2cccnc2)sc2c1CCCC2
CC50 at 48 h [1]: 45.2 µM | IC50 [3]: > 200 µM | CC50 at 24 h [5]: > 250 µM

CCC(C)NC(=O)c1ccccc1NC(=O)c1cccc(S(=O)(=O)Nc2cc(C)ccc2C)c1 (stereo unspecified)
CC50 at 48 h [1]: > 250 µM | EC50 (Influenza A virus [2]): 35.2 µM | EC50 (Influenza A virus [6]): 10.8 µM | IC50 [3]: 84 µM | EC50 [4]: 25.7 µM | inhibition activity call (active/not active) (Human betaherpesvirus 5): inactive | EC50 [7]: 16.5 µM | EC50 (Influenza A virus [8]): 16.7 µM | EC50 (Influenza B virus [9]): 19.8 µM | CC50 at 24 h [5]: > 250 µM | EC50 (Influenza B virus [10]): 15.5 µM | EC50 [11]: 22.1 µM

NC(=O)c1c(NC(=O)c2cnn3c(C(F)F)cc(-c4ccccc4)nc23)sc2c1CCCC2
CC50 at 48 h [1]: > 250 µM | EC50 (Influenza A virus [2]): 66 µM | IC50 [3]: 91.2 µM | EC50 [4]: 94.2 µM | CC50 at 24 h [5]: > 250 µM

Cn1c(=O)cc2c3c(c(N4CCCCC4)ccc31)C(=O)c1ccccc1-2
inhibition activity call (active/not active) (Human betaherpesvirus 5): Active

COc1ccc(-c2cc(C(F)(F)F)n3ncc(C(=O)Nc4sc5c(c4C(N)=O)CCCC5)c3n2)cc1
CC50 at 48 h [1]: 51.3 µM | IC50 [3]: 135 µM | CC50 at 24 h [5]: 40.4 µM

NC(=O)c1c(NC(=O)c2cnn3c(C(F)(F)F)cc(-c4ccccc4)nc23)sc2c1CCC2
CC50 at 48 h [1]: > 250 µM | EC50 (Influenza A virus [2]): 57 µM | IC50 [3]: 44.8 µM | EC50 [4]: 27.5 µM | CC50 at 24 h [5]: > 250 µM

O=C(Nc1ccc2c(c1)CCC2)c1cnn2c(C(F)(F)F)cc(-c3cccs3)nc12
CC50 at 48 h [1]: 18.3 µM | IC50 [3]: 35.1 µM | CC50 at 24 h [5]: 12.4 µM

NC(=O)c1c(NC(=O)c2nc3nc(-c4ccccc4)cc(C(F)(F)F)n3n2)sc2c1CCCC2
Stability (Liver microsome): Stable | CC50 at 48 h [1]: > 250 µM | EC50 (Influenza A virus [2]): 23.7 µM | EC50 (Influenza A virus [6]): 20 µM | IC50 [3]: 7.5 µM | EC50 [4]: 9.2 µM | inhibition activity call (active/not active) (Human betaherpesvirus 5): inactive | EC50 [7]: 23.3 µM | EC50 (Influenza A virus [8]): 20.6 µM | solubility at 24 h [12]: 2.4 µg/mL (≈ 4.93 µM) | EC50 (Influenza B virus [9]): 25.9 µM | CC50 at 24 h [5]: > 250 µM | EC50 (Influenza B virus [10]): 33.5 µM | permeability [13]: permeable | EC50 [11]: 22.9 µM

CCC(C)NC(=O)c1ccccc1NC(=O)c1ccc(C)c(S(=O)(=O)Nc2cc(C)ccc2C)c1 (stereo unspecified)
CC50 at 48 h [1]: > 250 µM | EC50 (Influenza A virus [2]): 18.7 µM | EC50 (Influenza A virus [6]): 15.9 µM | IC50 [3]: 30.5 µM | EC50 [4]: 45.9 µM | inhibition activity call (active/not active) (Human betaherpesvirus 5): inactive | EC50 [7]: 17.5 µM | EC50 (Influenza A virus [8]): 22.6 µM | EC50 (Influenza B virus [9]): 29.6 µM | CC50 at 24 h [5]: > 250 µM | EC50 (Influenza B virus [10]): 21.8 µM | EC50 [11]: 25 µM

O=C(Nc1ccccc1Cl)c1ccc2c(c1)C1C3CCC(C3)C1C(c1ccccc1)N2 (stereo unspecified)
CC50 at 48 h [1]: > 250 µM | EC50 (Influenza A virus [2]): > 100 µM | IC50 [3]: > 200 µM | EC50 [4]: > 100 µM | CC50 at 24 h [5]: > 250 µM

CCC(C)NC(=O)c1ccccc1NC(=O)c1cccc(S(=O)(=O)Nc2ccccc2)c1 (stereo unspecified)
CC50 at 48 h [1]: > 250 µM | EC50 (Influenza A virus [2]): 30.5 µM | EC50 (Influenza A virus [6]): 23.5 µM | IC50 [3]: 9.2 µM | EC50 [4]: 17.2 µM | inhibition activity call (active/not active) (Human betaherpesvirus 5): inactive | EC50 [7]: 22.5 µM | EC50 (Influenza A virus [8]): 37.6 µM | solubility at 24 h [12]: 1 µg/mL (≈ 2.21 µM) | EC50 (Influenza B virus [9]): 26.3 µM | CC50 at 24 h [5]: > 250 µM | EC50 (Influenza B virus [10]): 25.5 µM | permeability [13]: permeable | EC50 [11]: 43 µM | remaining at 0.5 h [14]: 50%

O=C(Nc1cnn(C23CC4CC(CC(C4)C2)C3)c1)c1cnn2c1NC(c1ccccc1)CC2C(F)(F)F (stereo unspecified)
CC50 at 48 h [1]: 20.2 µM | IC50 [3]: > 200 µM | CC50 at 24 h [5]: 30.1 µM

NC(=O)c1c(NC(=O)c2cnn3c(C(F)(F)F)cc(-c4ccccc4)nc23)sc2c1CCCC2
CC50 at 48 h [1]: > 250 µM | EC50 (Influenza A virus [2]): > 100 µM | IC50 [3]: 120 µM | EC50 [4]: 70.5 µM | CC50 at 24 h [5]: > 250 µM

Cc1ccc(-c2cc(C(F)(F)F)n3ncc(C(=O)Nc4sc5c(c4C(N)=O)CCCC5)c3n2)cc1
CC50 at 48 h [1]: > 250 µM | EC50 (Influenza A virus [2]): 101 µM | IC50 [3]: 43 µM | EC50 [4]: 63 µM | CC50 at 24 h [5]: > 250 µM

COC(=O)C1=C(N)N(c2cccc(Cl)c2C)C2=C(C(=O)CCC2)C1c1ccc2c(c1)OCO2 (stereo unspecified)
IC50 [3]: 30.4 µM | EC50 [4]: 18.5 µM

NC(=O)c1c(NC(=O)c2cnn3c(C(F)F)cc(-c4ccccc4)nc23)sc2c1CCC2
CC50 at 48 h [1]: > 250 µM | EC50 (Influenza A virus [2]): 75.5 µM | EC50 (Influenza A virus [6]): > 100 µM | EC50 [4]: 29.5 µM | IC50 [4]: 31.4 µM | inhibition (Human betaherpesvirus 5): inactive | EC50 [7]: > 100 µM | EC50 (Influenza A virus [8]): > 100 µM | EC50 (Influenza B virus [9]): > 100 µM | CC50 at 24 h [5]: > 250 µM | EC50 (Influenza B virus [10]): > 100 µM | EC50 [11]: 95.5 µM | remaining at 0.5 h [14]: 37%

CCC(C)NC(=O)c1ccccc1NC(=O)c1cccc(S(=O)(=O)Nc2ccc(O)cc2)c1 (stereo unspecified)
CC50 at 48 h [1]: > 250 µM | EC50 (Influenza A virus [2]): > 100 µM | IC50 [3]: > 200 µM | EC50 [4]: 82.6 µM | CC50 at 24 h [5]: > 250 µM

CCC(C)NC(=O)c1ccccc1NC(=O)c1ccc(C)c(S(=O)(=O)Nc2cccc(NC(=O)c3ccccc3)c2)c1 (stereo unspecified)
CC50 at 48 h [1]: > 250 µM | EC50 (Influenza A virus [2]): > 100 µM | IC50 [3]: > 200 µM | EC50 [4]: > 100 µM | CC50 at 24 h [5]: > 250 µM

NC(=O)c1ncn([C@@H]2O[C@H](CO)[C@@H](O)[C@H]2O)n1 [RIBAVIRIN]
CC50 at 48 h [1]: > 250 µM | EC50 (Influenza A virus [2]): 15.6 µM | EC50 [4]: 24.9 µM | CC50 at 24 h [5]: > 250 µM
